CHO parental Ca: ATP-evoked calcium signal inhibitors, parental CHO, primary screen, counter-screen for OX1R antagonist project, cell-based, fluorescence, Fluo-8 calcium dye | parental CHO-K1, ATP-induced calcium, Fluo-8 fluorescence | inhibition, % at 5.6 µM | 0.63% of 330,000 active | AID 463079, 2010;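 active = inhibition above that plate's mean sample inhibition plus 3 SD, cut at about 26% in these data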
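material = parental CHO cells | also added = ATP as calcium-mobilizing challenge | dosing = single point at 5.6 µM | detection = intracellular calcium via Fluo-8 no-wash fluorescent dye | read-out = % inhibition | benchmarks = low control ATP plus DMSO, high control DMSO only | repeats = one well per compound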
TAAR1 agonist: human TAAR1 agonists, primary screen, Fluo-8 calcium fluorescence, CHO RD-HGA16 cells; Trace amine-associated receptor 1 (Homo sapiens), Q96RJ0; vehicle wells 0%, saturating PEA agonist 100%; activation, % at 3 µM; 0.99% of 360,000 active;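 active = activation above the mean activation of all test compounds in the run plus 3 SD, cut at about 38% in these data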
Target sequence (Q96RJ0 whole entry, looked up): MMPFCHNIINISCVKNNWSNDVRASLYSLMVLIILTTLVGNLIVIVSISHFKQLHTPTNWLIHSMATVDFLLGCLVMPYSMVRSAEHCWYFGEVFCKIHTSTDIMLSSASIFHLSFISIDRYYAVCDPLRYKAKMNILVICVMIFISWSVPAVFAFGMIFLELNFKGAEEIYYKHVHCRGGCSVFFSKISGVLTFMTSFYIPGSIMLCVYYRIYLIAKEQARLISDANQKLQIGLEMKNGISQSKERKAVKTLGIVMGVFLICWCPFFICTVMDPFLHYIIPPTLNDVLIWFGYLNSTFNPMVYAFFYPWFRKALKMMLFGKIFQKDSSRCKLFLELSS
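test system = CHO RD-HGA16 cells carrying human TAAR1 plus Gα16 | schedule = 17-24 h seeding, 75 min 37 °C dye, 30 min RT | compound dosing = 3 µM single concentration | control set = DMSO and PEA EC100 | replicates = n 1 | signal = Fluo-8 fluorescence, 5 s baseline then 140 s kinetic read | measure = percent activation vs PEA EC100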
GPR7 antagonist: GPR7 receptor antagonists, primary screen, cell-based, fluorescence, single concentration; inhibition, % at 4.4 µM; 1.1% of 290,000 active; AID 1861, 2009; GPR7-expressing cells, fluorescence antagonist assay; Neuropeptides B/W receptor type 1 (Homo sapiens), P48145; in the data active = inhibition above about 16%, passing the limit was not always enough;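 also: cells stimulated with the agonist NPW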
Target sequence (P48145 whole entry, looked up): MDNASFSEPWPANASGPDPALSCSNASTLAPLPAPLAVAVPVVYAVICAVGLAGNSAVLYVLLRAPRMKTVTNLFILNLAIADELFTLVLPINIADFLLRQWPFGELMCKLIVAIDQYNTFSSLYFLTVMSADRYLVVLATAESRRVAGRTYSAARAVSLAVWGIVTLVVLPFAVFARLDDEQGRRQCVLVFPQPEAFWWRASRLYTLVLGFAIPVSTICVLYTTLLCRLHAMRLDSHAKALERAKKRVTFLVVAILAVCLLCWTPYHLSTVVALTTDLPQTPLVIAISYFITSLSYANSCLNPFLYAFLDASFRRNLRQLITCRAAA
OX1R antag-1: OX1R (HCRTR1) antagonists, primary screen, fluorescence, CHO/OX1R cells, Fluo-8 calcium, orexin A. Orexin/Hypocretin receptor type 1 (Homo sapiens), O43613. Fluo-8 calcium fluorescence. inhibition, % at 5 µM. 0.43% of 330,000 active. AID 434989, 2010;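 active = inhibition above its plate's threshold, mean inhibition of all tested compounds on the plate plus 3 SD, cut at about 37% in these data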
TAAR1 antagonist: human TAAR1 antagonists, primary screen, Fluo-8 calcium fluorescence, CHO RD-HGA16 cells. Trace amine-associated receptor 1 (Homo sapiens), Q96RJ0. antagonist. inhibition, % at 3 µM. 1.5% of 360,000 active. AID 624466, 2012;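 active = inhibition above a per-plate cutoff, the mean inhibition of test compounds on that plate plus 3 SD, cut at about 49% in these data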
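System: RD-HGA16 CHO cells with stable hTAAR1 and Gα16 | Probe or stimulus: EC80 β-phenethylamine stimulus | Dosing: 3 µM, single point | Times: Dye loading 75 min at 37 °C, then 30 min room temperature | Measured by: Fluo-8 calcium-sensitive fluorescence | Read-out basis: % inhibition of agonist calcium response | Replicates: n of 1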
OX1R antag-2: antagonists of human orexin 1 receptor (OX1R); OX1R-expressing cells, FRET antagonist read-out; Orexin/Hypocretin receptor type 1 (Homo sapiens), O43613; 1.8% of 330,000 active; inhibition, % at 6.6 µM; AID 485270, 2010; in the data active = inhibition mostly above about 38%, no sharp cut-off; inactive = mostly below about 40%
Large screens that a line does not name were inactive. Most compounds without a hit are left out; they make up all but 4.6% or so of the library.

O=C(Nc1ccccc1)c1ccc[n+](Cc2ccc([N+](=O)[O-])cc2)c1	OX1R antag-2 63
O=[N+]([O-])c1cccc(C=Nc2cc3c(cc2Br)OCCO3)c1	none
CCCCCC[N+](C)(C)CCSSCC[N+](C)(C)CCCCCC	none
COc1ccc(C(=O)OCC(=O)c2c[nH]c3ccccc23)cc1OC	OX1R antag-2 32 (no result: GPR7 antagonist)
CCC(C)N=Cc1c(Nc2ccccc2)nc2c(C)cccn2c1=O (centres undefined)	none
O=c1[nH][nH]c(C(F)(F)F)c1C=NCc1cccc(Cl)c1	TAAR1 agonist 43
O=C(C1CCN(Cc2cccs2)CC1)N1CCN(Cc2ccc3c(c2)OCO3)CC1	none
COc1ccc(NS(=O)(=O)c2ccc(NN=Cc3ccc(C(=O)O)cc3)c([N+](=O)[O-])c2)cc1	none (no result: GPR7 antagonist)
Clc1ccc(OCCN2CCN(c3ncnc4sccc34)CC2)cc1	GPR7 antagonist 20, OX1R antag-2 49
O=C(Oc1cccc(NC2=NS(=O)(=O)c3ccccc32)c1)c1cccnc1	TAAR1 antagonist 49
COCCn1c2nc(=O)n(-c3ccccc3)c(=O)c-2nc2ccccc21	TAAR1 agonist 58.9 (no result: CHO parental Ca, GPR7 antagonist, OX1R antag-1, OX1R antag-2)
O=C(COC(=O)c1cc(S(=O)(=O)N2CCCCC2)ccc1N1CCOCC1)NCCc1ccc(F)cc1	none
Clc1ccccc1-c1nc(N/N=C/c2cccnc2)c2ccccc2n1	none
COc1ccc(CNC(=O)CN(C(=O)CCC(=O)Nc2ccccn2)c2ccc3c(c2)OCO3)cc1	none
O=C(COC(=O)c1ccccc1-c1ccccc1[N+](=O)[O-])c1ccccc1	TAAR1 antagonist 56
Cc1ccc(NC(=O)[C@@H]2CCCN2S(=O)(=O)c2ccc(Cl)cc2)cc1	OX1R antag-2 48 (no result: GPR7 antagonist)
COc1cc(CN2C(=O)C(CCc3ccccc3)ON=C2c2cnccn2)cc(OC)c1 (centres undefined)	TAAR1 antagonist 50.5 (no result: CHO parental Ca, GPR7 antagonist, OX1R antag-1, OX1R antag-2)
O=C(O)CNS(=O)(=O)c1ccc2c(c1)C(=O)c1cc(S(=O)(=O)NCC(=O)O)ccc1-2	none (no result: CHO parental Ca, OX1R antag-1, OX1R antag-2)
CN(C(=O)Cn1cnc2ccccc2c1=O)C1CCS(=O)(=O)C1 (centres undefined)	none (no result: GPR7 antagonist)
N#Cc1c(-c2ccc(Cl)cc2)ccn2nc(CCC(=O)O)nc12	OX1R antag-2 56
O=C(c1cccc(S(=O)(=O)N2CCN(c3ccccc3)CC2)c1)N1CCCC(C(F)(F)F)C1 (centres undefined)	CHO parental Ca 34 (no result: GPR7 antagonist)
Cc1c(C(=O)Nc2ccncc2)sc2nc(-c3ccccc3)cn12	TAAR1 antagonist 58, OX1R antag-2 37
CC(CCn1cccn1)NC(=O)c1cc(COc2ccc(F)cc2F)on1 (centres undefined)	none
O=C(Nc1cccnc1)c1cc(F)c(F)cc1Cl	none
CS(=O)(=O)N(CC(=O)N1CCN(Cc2ccccc2)CC1)Cc1ccccc1	GPR7 antagonist 16.4
CC(C)c1ccc(N(C(=O)CNC(=O)c2ccco2)C(C(=O)NC2CCCC2)c2ccncc2)cc1 (centres undefined)	none
CCNc1cc(Nc2c(C)n(C)n(-c3ccccc3)c2=O)c([N+](=O)[O-])c2nonc12	none
COc1ccc(C(=O)NNC(=S)NC(=O)c2ccc(F)cc2)cc1Br	TAAR1 agonist 51.3, OX1R antag-1 47.8 (no result: GPR7 antagonist)
O=C(CCN1CCOCC1)NNC(=O)c1ccc([N+](=O)[O-])cc1[N+](=O)[O-]	OX1R antag-2 49 (no result: GPR7 antagonist)
COc1ccc(CCNC(=O)C23CCC(C)(C(=O)C2Br)C3(C)C)cc1OC (centres undefined)	none
N/C(Cc1ccc(Cl)cc1Cl)=N\OC(=O)c1ccc(Br)o1	none
COc1cc(C(=O)NC(=S)NNC(=O)c2ccc3c(c2)OCO3)cc(OC)c1OC	TAAR1 agonist 52.0
CCOC(=O)Cn1cnc2c(nnn2-c2cccc(Cl)c2)c1=O	none
COc1c2ccoc2c(OC[C@@H](O)C(C)(C)OC)c2oc(=O)ccc12	none
COc1cccc2cc(C(=O)NCCN3CCOCC3)c(=O)oc12	OX1R antag-2 39.0
O=C(COC(=O)c1ccccc1Nc1ccccc1)c1ccccc1	OX1R antag-1 43
CC(=O)NCCNc1ccc([N+](=O)[O-])cc1C#N	OX1R antag-2 67
CCOc1ccccc1CNS(=O)(=O)c1ccc2[nH]c(=O)sc2c1	GPR7 antagonist 21
O=C(O)[C@H](Cc1ccccc1)N1Cc2ccccc2C1=O	none
Cc1ccc(S(=O)(=O)NNC(=O)c2ccc(NC(=O)C3CC3)cc2)cc1	none (no result: CHO parental Ca, OX1R antag-1, OX1R antag-2)
COc1ccccc1NC(=O)C1=C(C)Nc2nnnn2C1c1cc(Br)ccc1OC (centres undefined)	TAAR1 agonist 48
COCCC1CCCCN1C(=O)c1cc(COc2ccc(-n3cncn3)cc2)on1 (centres undefined)	CHO parental Ca 53
O=C(CNC(=O)c1ccccn1)N=Nc1c(O)[nH]c2ccccc12	OX1R antag-2 70.6
Cc1ccccc1CN1CCNC1=O	none
CN(C(=O)COC(=O)c1c2c(nc3ccccc13)/C(=C/c1cccc([N+](=O)[O-])c1)CCC2)C1CCS(=O)(=O)C1 (centres undefined)	none
CC1(C(=O)NS(=O)(=O)c2cccc(Cl)c2)CCN1C(=O)C1(c2ccc(Cl)cc2)CC1 (centres undefined)	none (no result: CHO parental Ca, GPR7 antagonist, OX1R antag-1, OX1R antag-2)
COC(=O)CC(c1ccccc1F)N1Cc2ccccc2C1=O (centres undefined)	none
CC1COCC(C)N1C1=C(Cl)C(=O)c2ccccc2C1=O (centres undefined)	TAAR1 agonist 41 (no result: CHO parental Ca, GPR7 antagonist, OX1R antag-1, OX1R antag-2)
COC(=O)[C@@H]1C[C@@]2(O)[C@H](O)[C@H](O)[C@H](O)C[C@H]2N1C/C=C/c1ccccc1	none (no result: GPR7 antagonist)
COc1ccc(C(c2c(O)ccc3ccccc23)N2CCOCC2)c(OC)c1 (centres undefined)	CHO parental Ca 68.2, OX1R antag-1 71.2
CCN1CCN(CCCNC(=O)c2ccccc2NC(=O)C2=C(C)OCCS2)CC1	none
c1ccc(CSc2nnc3ccc(-c4ccncc4)nn23)cc1	none
Cc1cc(C=O)c(C)n1-c1ccc(N2CCCCC2)c([N+](=O)[O-])c1	none
COc1ccc(CCOC(=O)c2cccc(NC(C)=O)c2)cc1	none
S=c1[nH]nc(Cc2c[nH]c3ccccc23)o1	none
N#CC1=C(SCC(=O)Nc2cccc3cccnc23)NC(=O)C(C#N)C12CCCCC2 (centres undefined)	OX1R antag-2 39.5
O=C(Nc1ccc(S(=O)(=O)N2CCOCC2)cc1)c1cc(-c2ccccc2O)n[nH]1	TAAR1 antagonist 54

High-throughput results (PubChem BioAssay)
